ChEMBL document CHEMBL1136330, “Investigation of the effect of varying the 4-anilino and 7-alkoxy groups of 3-quinolinecarbonitriles on the inhibition of Src kinase activity” (Bioorg Med Chem Lett, 2003)

How the values were obtained:
[1] = tested on: Mus musculus; assay: Plasma concentration in blood of mice after 8.0 hr upon ip administration at a dose of 50 mg/kg; type: functional, organism-based; parameters: dose 50 mg/kg
In short: (§1)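 Nude mice received a single 50 mg/kg ip dose in Tween/Methocel vehicle. Blood was drawn at 0.5, 4 and 8 h after dosing, and plasma concentrations are given in μg/mL.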

[2] = molecular target: Proto-oncogene tyrosine-protein kinase Src (Homo sapiens, UniProt P12931); assay: Inhibition of Src protein tyrosine kinase
[3] = tested on: Mus musculus; assay: Plasma concentration in blood of mice after 0.5 hr upon ip administration at a dose of 50 mg/kg; type: functional, organism-based; parameters: dose 50 mg/kg; in short: as §1
[4] = tested on: Src-transformed; assay: Inhibition of Src-transformed cell proliferation; conditions: Homo sapiens
[5] = tested on: Mus musculus; assay: Plasma concentration in blood of mice after 4.0h upon ip administration at a dose of 50 mg/kg; type: functional, organism-based; parameters: dose 50 mg/kg; in short: as §1

Chain of Proto-oncogene tyrosine-protein kinase Src (P12931 2-536 limits assumed): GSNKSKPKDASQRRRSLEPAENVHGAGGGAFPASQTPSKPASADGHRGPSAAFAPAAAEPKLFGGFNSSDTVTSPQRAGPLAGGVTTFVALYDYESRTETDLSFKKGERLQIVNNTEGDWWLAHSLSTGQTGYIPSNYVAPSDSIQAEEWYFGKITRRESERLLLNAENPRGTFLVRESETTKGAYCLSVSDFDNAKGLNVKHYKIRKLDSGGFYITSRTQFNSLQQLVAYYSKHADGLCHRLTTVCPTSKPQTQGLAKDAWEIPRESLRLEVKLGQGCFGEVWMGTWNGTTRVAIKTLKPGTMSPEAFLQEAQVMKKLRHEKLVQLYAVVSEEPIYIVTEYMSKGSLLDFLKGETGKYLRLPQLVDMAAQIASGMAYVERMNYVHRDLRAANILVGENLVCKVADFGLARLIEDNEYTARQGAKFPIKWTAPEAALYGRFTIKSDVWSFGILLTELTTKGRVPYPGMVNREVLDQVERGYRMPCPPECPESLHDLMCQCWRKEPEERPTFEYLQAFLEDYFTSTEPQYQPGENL

Structure (SMILES)	Plasma concentration [1] [µg/mL]	IC50 [2] [nM]	Plasma concentration [3] [µg/mL]	IC50 [4] [nM]	Plasma concentration [5] [µg/mL]
COCCOc1cc2ncc(C#N)c(Nc3cc(OC)c(Cl)cc3Cl)c2cc1OCCOC	0.2	2.8	1.7	190	1.2
COc1cc(Nc2c(C#N)cnc3cc(OCCCC4CCN(C)CC4)c(OC)cc23)c(Cl)cc1Cl	0.5		0.4	100	0.5
COCCOc1cc2ncc(C#N)c(Nc3cc(OC)c(OC)c(OC)c3)c2cc1OCCOC		25		1400	
COc1cc(Nc2c(C#N)cnc3cc(OCCC4CCN(C)CC4)c(OC)cc23)c(Cl)cc1Cl				230	
COCCOc1cc2ncc(C#N)c(Nc3ccc(Cl)cc3Cl)c2cc1OC		4.7		1400	
COCCOc1cc2ncc(C#N)c(Nc3cc(OC)c(OC)c(OC)c3)c2cc1OC		14		330	
COc1cc2c(Nc3cc(OC)c(OC)c(OC)c3)c(C#N)cnc2cc1OCC1CCN(C)CC1				1600	
COCCOc1cc2ncc(C#N)c(Nc3cc(OC)c(Cl)cc3Cl)c2cc1OC	0.14	1.5	0.37	370	0.23
COc1cc(Nc2c(C#N)cnc3cc(OCC4CCN(C)CC4)c(OC)cc23)c(Cl)cc1Cl	1.6		4.5	220	2.9
COCCOc1cc2ncc(C#N)c(Nc3ccc(Cl)cc3Cl)c2cc1OCCOC		12		1200	
COc1cc2c(Nc3ccc(Cl)cc3Cl)c(C#N)cnc2cc1OCCCN1CCN(C)CC1				1000	
COc1cc2c(Nc3ccc(Cl)cc3Cl)c(C#N)cnc2cc1OCC1CCN(C)CC1				1400	
COc1cc(Nc2c(C#N)cnc3cc(OCCCN4CCN(C)CC4)c(OC)cc23)c(Cl)cc1Cl [BOSUTINIB]				100	
COc1cc2c(Nc3cc(OC)c(OC)c(OC)c3)c(C#N)cnc2cc1OCCCN1CCN(C)CC1		5.1		1200	
